Screening data: PubChem BioAssay, several laboratories
MT1-MMP act inh: blockers of MT1-MMP proenzyme processing, primary screen, HT1080 RFP-PRO-GFP cells, GFP/RFP fluorescence. GFP/RFP ratio change, % at 20 µM. 360,000 compounds, 0.061% hits. GFP/RFP ratio fluorescence, overnight; percent of plate control window, DMSO zero. AID 651647, 2012. Matrix metalloproteinase-14 (Homo sapiens), P50281;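 active = GFP/RFP ratio change of at least 30% with cell ATP level not reduced by more than half and red fluorescence within 50% of control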
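Test system: HT1080 RFP-PRO-GFP cells; Benchmarks: DMSO and RFP-L50D-GFP cell wells; Timing: cells overnight before dosing, compound overnight, 37 °C, 5% CO2; Compound: one 20 µM compound dose with 1% DMSO; Read-out: GFP/RFP fluorescence ratio.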
p-CIP stab down: p/CIP-EGFP fusion destabilizers, primary screen, fluorescence, F442A cells. Q05BA5. 16 h. decrease of EGFP signal, % at 10 µM. 290,000 compounds, 0.01% hits;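 active = EGFP signal decrease of at least 30% at 10 µM or well 3 SD below plate mean, unless failing retest; inactive = the rest, including hits failing retest or dose response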
Target sequence (Q05BA5 1-1403): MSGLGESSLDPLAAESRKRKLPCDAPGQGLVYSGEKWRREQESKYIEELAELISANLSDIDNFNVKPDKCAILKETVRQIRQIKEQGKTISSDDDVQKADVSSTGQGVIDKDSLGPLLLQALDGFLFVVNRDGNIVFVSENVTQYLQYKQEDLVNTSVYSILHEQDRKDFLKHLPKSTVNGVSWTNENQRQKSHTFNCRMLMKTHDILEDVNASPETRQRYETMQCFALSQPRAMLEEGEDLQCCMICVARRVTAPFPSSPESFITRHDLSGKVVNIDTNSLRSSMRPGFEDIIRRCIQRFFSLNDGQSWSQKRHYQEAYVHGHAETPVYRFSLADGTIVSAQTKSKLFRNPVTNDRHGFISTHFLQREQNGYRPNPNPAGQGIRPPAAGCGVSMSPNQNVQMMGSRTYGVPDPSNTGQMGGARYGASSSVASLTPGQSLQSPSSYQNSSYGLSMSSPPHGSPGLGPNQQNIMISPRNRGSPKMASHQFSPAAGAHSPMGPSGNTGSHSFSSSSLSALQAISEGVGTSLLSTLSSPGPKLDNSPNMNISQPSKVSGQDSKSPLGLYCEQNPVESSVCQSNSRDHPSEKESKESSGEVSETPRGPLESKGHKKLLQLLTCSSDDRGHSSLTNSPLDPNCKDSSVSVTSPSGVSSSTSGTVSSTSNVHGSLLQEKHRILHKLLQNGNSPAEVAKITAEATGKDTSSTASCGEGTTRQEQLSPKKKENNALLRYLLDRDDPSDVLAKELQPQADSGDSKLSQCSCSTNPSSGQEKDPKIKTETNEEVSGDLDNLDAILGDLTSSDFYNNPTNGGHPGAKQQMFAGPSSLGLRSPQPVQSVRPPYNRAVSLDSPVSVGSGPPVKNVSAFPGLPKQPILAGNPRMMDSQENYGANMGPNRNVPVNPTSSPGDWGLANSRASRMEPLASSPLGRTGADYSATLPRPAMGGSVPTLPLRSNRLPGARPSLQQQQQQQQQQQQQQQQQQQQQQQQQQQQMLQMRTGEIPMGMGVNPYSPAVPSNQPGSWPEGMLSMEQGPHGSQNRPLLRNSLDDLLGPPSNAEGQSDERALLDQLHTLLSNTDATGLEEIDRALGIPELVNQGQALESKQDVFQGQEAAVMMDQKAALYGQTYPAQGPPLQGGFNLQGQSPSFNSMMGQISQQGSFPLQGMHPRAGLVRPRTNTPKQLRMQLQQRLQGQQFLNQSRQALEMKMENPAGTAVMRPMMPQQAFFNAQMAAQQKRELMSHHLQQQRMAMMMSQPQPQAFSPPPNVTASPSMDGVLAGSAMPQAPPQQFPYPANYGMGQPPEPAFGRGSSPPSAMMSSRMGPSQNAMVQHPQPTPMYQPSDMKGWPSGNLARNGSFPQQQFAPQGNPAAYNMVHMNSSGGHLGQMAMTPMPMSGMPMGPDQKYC
SKN-1 inh: suppressors of acrylamide-induced Pgst-4::GFP reporter in worms, primary screen, SKN-1 inhibitor project, whole organism, uHTS, GFP/RFP fluorescence ratio, strain VP596; C. elegans VP596 Pgst-4::GFP/RFP ratio, 24 h; inhibition, % at 21.8 µM; 360,000 compounds, 0.49% hits; AID 624304, 2012;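 active = interference check ratio from 0.5 to 1.5 plus GFP to RFP signal ratio inhibition reaching or exceeding a fixed threshold, cut at about 30% in these data, passing the limit was not always enough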
bovine MsrA act: bovine MsrA enzyme activators, primary screen, biochemical, absorbance, HTS; Methionine sulfoxide reductase A (Bos taurus); purified bovine MsrA, absorbance read-out; activation, % at 10.6 µM; AID 602163, 2012; 360,000 compounds, 0.3% hits; in the data active = activation above about 7.5%;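 note: 0% = vehicle and 100% = reference activator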
MsrA inh: bovine MsrA enzyme inhibitors, primary screen, biochemical, absorbance, HTS; Methionine sulfoxide reductase A (Bos taurus); purified bovine MsrA, absorbance read-out; AID 651718, 2012; 360,000 compounds, 0.75% hits; inhibition, % at 15.5 µM; in the data active = inhibition above about 4.5%;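 note: 0% = vehicle wells with enzyme and 100% = reference inhibitor wells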
Starred values were filed as active, the others as inactive; x = no result given. Only some compounds are listed: those with a hit (about 1.6% of all), similar ones and a draw of the others.

SMILES | MT1-MMP act inh | p-CIP stab down | SKN-1 inh | bovine MsrA act | MsrA inh
CCOC(=O)C1=C(CSc2nc3c(cc2C#N)CN(C)CC3)OC(N)=C(C#N)C1c1ccncc1 (stereo not drawn) | -41 | -7 | 13 | -3 | 2
CC(C)C(O)(c1ccccc1)C(CN1CCOCC1)c1ccccc1 (stereo not drawn) | -5 | -6 | 6 | -7 | 0
CN(C)c1nc(NCc2ccccc2)nc(SCC(=O)Nc2ccccc2)n1 | 3 | -10 | 16 | 18* | 1
Cn1cccc1/C=C1\SC(=S)N(NC(=O)c2ccccc2)C1=O | -7 | -5 | 38* | -5 | 2
O=C(Nc1ccc2nc(-c3ccccc3)[nH]c2c1)c1cccs1 | 7 | -5 | 39* | -2 | 1
Cc1ccccc1C(=O)N(C)[C@H]1C[C@H]2c3[nH]c4c(-c5ccccc5)cccc4c3CCN2C(=O)[C@H]1[C@H](C)O | x | x | x | x | 1
O=C(/C=C/c1ccccc1)Nc1ccc(CN2CCOCC2)cc1 | 1 | 1 | 65* | -5 | 1
COC(=O)C1=C(C)N(C)C(=NCc2ccc3c(c2)OCO3)NC1c1cccc(C(F)(F)F)c1 (stereo not drawn) | x | x | x | x | 0
O=C(N/N=C/c1ccc(N2CCOCC2)c([N+](=O)[O-])c1)c1ccc(F)cc1 | 6 | 4 | 23 | -2 | 3
O=C(Nc1ccccc1)C1CC(=O)N(C2CCCCC2)C1 (stereo not drawn) | 0 | 9 | 42* | -6 | 0
CCOC(=O)SC1=N/C(=C\c2ccc(N(C)C)cc2)C(=O)S1 | -44 | -13 | 41* | 1 | 1
CN1C(=O)N(c2cccc3ccccc23)C(n2cncn2)C1(C)C (stereo not drawn) | 6 | 4 | -9 | -13 | -1
O=[N+]([O-])c1cc2c(ccc3occc32)o1 | x | x | x | x | 2
COc1ccc(-c2nc3ncccc3o2)cc1NC(=O)c1ccco1 | -1 | 11 | 13 | -4 | 4.6*
COc1ccc([N+](=O)[O-])cc1NC(=O)C(C)OC(=O)CSC(C)C(=O)Nc1cc(C)on1 (stereo not drawn) | 6 | x | 37* | -2 | 3
O=C(NCc1nc2ccccc2[nH]1)C1=C[C@H](C2CCCCC2)C[C@H](OCc2ccc(CO)cc2)O1 | -8 | -7 | 39* | -2 | 0
C=C1CCC[C@]2(C)C[C@H]3OC(=O)C(CNCCN(C)C)[C@H]3CC12 (stereo partly drawn) | -4 | 1 | 37* | -3 | -1
O=C1NCC(c2ccccc2)C1C(=O)N/N=C\c1ccc(-c2cccc(Cl)c2Cl)o1 (stereo not drawn) | 0 | 5 | 36* | -2 | 1
C=CCN1CC(COCc2ccccc2)OCCS1(=O)=O (stereo not drawn) | x | x | x | x | -1
CCN(CC)c1ccc(/C=N/NC(=O)c2cccc(S(=O)(=O)N3CCOCC3)c2)c(O)c1 | 2 | -17 | 1 | -3 | 4
CCn1c(/C=C/N(C(C)=O)c2ccccc2)[n+](CCCS(=O)(=O)[O-])c2cc(Cl)c(Cl)cc21 | 0 | 5 | 6 | -6 | 4.6*
O=C(NCCc1ccccc1Cl)[C@@H]1CCCN1C(=O)[C@@H](NC(=O)N1CCOCC1)C1CCCCC1 | x | x | x | x | 2
COC(=O)CSc1n[nH]c(=S)s1 | 2 | 5 | 0 | 6 | -1
COc1ccc(C2CC(=O)C(c3ccc(Cl)c(Cl)c3)=CN2Cc2ccccc2)cc1 (stereo not drawn) | x | x | x | x | -1
O=C1C=C(c2cccc3c2Oc2ccccc2S3)C[C@@H](c2ccc3c(c2)OCO3)C1 | x | x | x | x | 1
SMILES | MT1-MMP act inh | p-CIP stab down | SKN-1 inh | bovine MsrA act | MsrA inh
N#Cc1ccccc1NC(=O)Nc1cccc(Cl)c1 | 5 | -9 | 41* | -5 | 1
CCCCc1nc(SCC(=O)N2CCCCC2)c2c(=O)n(C)c(=O)n(C)c2n1 | -1 | x | 1 | 0 | -1
CCOC(=O)c1sc(NC(=O)CN2CC(C)OC(C)C2)nc1C (stereo not drawn) | -1 | -1 | 35* | -2 | 0
COC(=O)c1oc2ccc(OC)cc2c1N | 2 | -2 | 16 | -1 | 3
Cn1c(/C(C#N)=C(\O)c2ccc([N+](=O)[O-])s2)nc2ccccc21 | 4 | 3 | 40* | -3 | 1
COC(=O)c1cc2c(c3c4cc(F)ccc4n(S(=O)(=O)c4ccc(C)cc4)c13)C(=O)N(Cc1ccc(N(C)C)cc1)C2 | x | x | x | x | 0
CCCS(=O)(=O)NC(=O)C1(C)CCN(C(=O)c2cccc(C)c2C)C1 (stereo not drawn) | x | x | 35* | -1 | 0
O=C1CCCC(O)=C1C=Nc1ccc(O)cc1 | 3 | -5 | 14 | -4 | 4.6*
O=C(Oc1cc2oc(=O)cc(-c3ccccc3)c2cc1Cl)C1CCCCC1 | -13 | -14 | 6 | -2 | 18*
